Measured values as given in ChEMBL document CHEMBL3994628, “Coumarin derivatives as potential antitumor agents: Growth inhibition, apoptosis induction and multidrug resistance reverting activity” (Eur J Med Chem, 2017).
Calls of active or inactive are those of the source. The rule behind the calls is not given here.

What was measured:
[1] = Growth inhibition of human LoVo/DX cells after 24 hrs by MTT assay; assay type: functional, cell-based
Summary of the method: (§1)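 Cells were plated at 2x10^4 cells/cm2 and grown in RPMI 1640 with 10% FBS and 2 mM glutamine at 37 °C. They were exposed for 24 h to 0.01-100 µM, diluted from a 10 mmol/L DMSO stock, in triplicate. MTT was then added at 0.2 mg/mL in PBS for 4 h and the formazan dissolved in DMSO. A540 was read and IC50 taken from the dose-response curve, mean ± SD. The ratio compares the IC50s of the two lines.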

Homo sapiens [2] = species: Homo sapiens; test: Inhibition of P-gp in human LoVo/DX cells assessed as reduction in Rhodamine123 efflux at 2.5 uM preincubated for 15 mins followed by Rhodamine123 addition measured after 1 hr by flow cytometry; assay type: cell-based
Summary of the method: (§2)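 LoVo/Dx cells at 3x10^5 cells/mL in serum-free, phenol red-free medium were preincubated at room temperature for 15 min at 2.5 or 10 µM. Rhodamine 123 was then added at 2 µM for 1 h at 37 °C in the dark. After a PBS wash, fluorescence was read by flow cytometry at 488 nm excitation and 530 nm emission. Mean control fluorescence was subtracted. Verapamil served as positive control. Data are mean ± SD of ≥3 experiments.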

LoVo [3] = test: Growth inhibition of human LoVo cells after 24 hrs by MTT assay; assay type: functional, cell-based; summary of the method: as §1
Homo sapiens [4] = species: Homo sapiens; test: Substrate activity at P-gp in human LoVo/DX cells assessed as ATP consumption at 10 uM after 2 hrs by ATPlite assay; assay type: cell-based
LoVo [5] = test: Cytotoxic activity against human LoVo cells after 24 hrs by phase contrast microscopic method; assay type: functional, cell-based
Summary of the method: (§3)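 LoVo or LoVo/Dx cells were plated at 2x10^4 cells/cm2 in RPMI 1640 with 10% FBS and exposed for 24 h. Phase contrast microscopy was used to judge growth delay without cell death (cytostatic) or cell death, shown as floating cells (cytotoxic).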

LoVo [6] = test: Cell cycle arrest in human LoVo cells assessed as accumulation at G2/M phase after 24 hrs by propidium iodide staining based flow cytometry; assay type: functional
LoVo [7] = test: Cytostatic activity against human LoVo cells by phase contrast microscopic method; assay type: functional, cell-based; summary of the method: as §3
LoVo [8] = test: Induction of apoptosis in human LoVo cells assessed as caspase-activation using DEVD as substrate at cytotoxic concentration after 24 hrs by fluorimetric assay relative to control; assay type: functional
Summary of the method: (§4)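 After 24 h exposure at cytotoxic concentration, DEVD-hydrolysing caspase activity was measured fluorimetrically in cell extracts. Values are given as percentage increase over untreated control, set at 100%. Data are mean ± SD of at least three independent experiments.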

[9] = Selectivity ratio of IC50 for human LoVo/DX cells to IC50 for human LoVo cells; assay type: functional; summary of the method: as §1
Homo sapiens [10] = species: Homo sapiens; test: Inhibition of P-gp in human LoVo/DX cells assessed as reduction in Rhodamine123 efflux at 10 uM preincubated for 15 mins followed by Rhodamine123 addition measured after 1 hr by flow cytometry; assay type: cell-based; summary of the method: as §2
LoVo/DX [11] = test: Cytotoxic activity against human LoVo/DX cells after 24 hrs by phase contrast microscopic method; assay type: functional, cell-based; summary of the method: as §3
LoVo/DX [12] = test: Induction of apoptosis in human LoVo/DX cells assessed as caspase-activation using DEVD as substrate at cytotoxic concentration after 24 hrs by fluorimetric assay; assay type: functional, cell-based; summary of the method: as §4
LoVo/DX [13] = test: Cytostatic activity against human LoVo/DX cells by phase contrast microscopic method; assay type: functional, cell-based; summary of the method: as §3
LoVo/DX [14] = test: Cell cycle arrest in human LoVo/DX cells assessed as accumulation at S phase after 24 hrs by propidium iodide staining based flow cytometry; assay type: functional
LoVo [15] = test: Cell cycle arrest in human LoVo cells assessed as accumulation at G0/G1 phase after 24 hrs by propidium iodide staining based flow cytometry; assay type: functional
LoVo/DX [16] = test: Cell cycle arrest in human LoVo/DX cells assessed as accumulation at G0/G1 phase after 24 hrs by propidium iodide staining based flow cytometry; assay type: functional
LoVo/DX [17] = test: Cell cycle arrest in human LoVo/DX cells assessed as accumulation at G2/M phase at 3.6 uM after 24 hrs by propidium iodide staining based flow cytometry; assay type: functional
LoVo [18] = test: Cell cycle arrest in human LoVo cells assessed as accumulation at G2/M phase at 3.5 to 7 uM after 24 hrs by propidium iodide staining based flow cytometry; assay type: functional
[19] = Selectivity ratio of IC50 for human LoVo cells to IC50 for human LoVo/DX cells; assay type: functional; summary of the method: as §1
[20] = Induction of apoptosis in human LoVo/DX cells assessed as caspase-activation using DEVD as substrate at cytotoxic concentration after 24 hrs by fluorimetric assay relative to sensitive LoVo cells; assay type: functional
LoVo/DX [21] = test: Cell cycle arrest in human LoVo/DX cells assessed as accumulation at G0/G1 phase at 1.8 uM after 24 hrs by propidium iodide staining based flow cytometry; assay type: functional
Homo sapiens [22] = species: Homo sapiens; test: Inhibition of P-gp in human LoVo/DX cells assessed as reduction in Rhodamine123 efflux at 2.5 to 10 uM preincubated for 15 mins followed by Rhodamine123 addition measured after 1 hr by flow cytometry relative to verapamil; assay type: cell-based; summary of the method: as §2

Structure (SMILES)	IC50 [1] [µM]	P-gp inhibition (active/not active) (Homo sapiens [2])	IC50 (LoVo [3]) [µM]	Activity (Homo sapiens [4])	P-gp inhibition (active/not active) (Homo sapiens [10])	other results
C/C(C#CCN1CCCCC1)=C\COc1ccc2ccc(=O)oc2c1	33	Active	62			
CC(C)=CCOc1ccc2ccc(=O)oc2c1 [7-PRENYLOXYCOUMARIN]	50.3	Active	30			
COc1ccc(CCN(C)CCCC(C#N)(c2ccc(OC)c(OC)c2)C(C)C)cc1OC (stereo not given)				Active		
C/C(C#CCN1CCN(c2ccccc2)CC1)=C\COc1ccc2ccc(=O)oc2c1	12	Active	41			
C/C(C#CCN1CCN(Cc2ccccc2)CC1)=C\COc1ccc2ccc(=O)oc2c1	19.6	Active	67.6			
C/C(C#CCN1CCC(n2c(=O)[nH]c3ccccc32)CC1)=C\COc1ccc2ccc(=O)oc2c1	5	Active	2.5	Active	Active	Activity (LoVo [5]): Active; Activity (LoVo [6]): Dose-dependent effect; Activity (LoVo [7]): Active; Activity (LoVo [8]): 19%; Ratio IC50 [9]: 2; Activity (LoVo/DX [11]): Active; Activity (LoVo/DX [12]): Active; Activity (LoVo/DX [13]): Active; Activity (LoVo/DX [14]): Dose-dependent effect; Activity (LoVo [15]): Dose-dependent effect
C/C(C#CCN1CCN(C(c2ccc(F)cc2)c2ccc(F)cc2)CC1)=C\COc1ccc2ccc(=O)oc2c1	60	Active	47	Active	Active	
COc1cc2c(cc1OC)CN(CC#C/C(C)=C/COc1ccc3ccc(=O)oc3c1)CC2	10.6	Active	10.7	inactive	Active	Activity (LoVo [5]): Active; Activity (LoVo/DX [16]): Dose-dependent effect; Activity (LoVo [7]): Active; Activity (LoVo [8]): 39%; Activity (LoVo/DX [11]): Active; Activity (LoVo/DX [12]): Active; Activity (LoVo/DX [13]): Active; Activity (LoVo [15]): Dose-dependent effect
C#C/C(C)=C/COc1ccc2ccc(=O)oc2c1	71.5	inactive	48			
C/C(C#CCN1CCN(C2c3ccccc3-c3ccccc32)CC1)=C\COc1ccc2ccc(=O)oc2c1	1.8	Active	3.5	Active	inactive	Activity (LoVo [5]): Active; Activity (LoVo/DX [17]): Active; Activity (LoVo [18]): Active; Activity (LoVo [7]): Active; Activity (LoVo [8]): 72%; Ratio IC50 [19]: 2; Activity (LoVo/DX [11]): Active; fold change (FC) [20]: 3; Activity (LoVo/DX [13]): Active; Activity (LoVo/DX [21]): Active
COc1ccc(CCN(C)CC#C/C(C)=C/COc2ccc3ccc(=O)oc3c2)cc1OC	15.4	Active	40	inactive	Active	fold change (FC) (Homo sapiens [22]): 10
